This is an account of results in ChEMBL document CHEMBL4393735, “Molecular modelling, synthesis, and biological evaluations of a 3,5-disubstituted isoxazole fatty acid analogue as a PPARα-selective agonist” (Bioorg Med Chem, 2019).

Assay [1] has as its system SGBS. The assay can be described thus: Upregulation of PLIN1 gene expression in human preadipocyte derived from Simpson-Golabi-Behmel syndrome (SGBS) patient at 25 uM measured for 12 days by qRT-PCR analysis. Type of assay: functional, cell-based. In short, it runs like this: (§1)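 SGBS cells were differentiated with serum-free induction medium containing 25 μM test agent, 2 μM rosiglitazone or 0.1% DMSO from day 0. IBMX and dexamethasone were removed on day 4 and medium was renewed on day 8. RNA was taken on days 0, 4, 8 and 12 for qPCR, normalized to TBP and to day 0. At least three biological replicates in duplicate, two-way ANOVA with Bonferroni.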

The target of assay [2] is T1, Peroxisome proliferator-activated receptor alpha (Homo sapiens, UniProt Q07869).
T1 sequence (Q07869 whole entry): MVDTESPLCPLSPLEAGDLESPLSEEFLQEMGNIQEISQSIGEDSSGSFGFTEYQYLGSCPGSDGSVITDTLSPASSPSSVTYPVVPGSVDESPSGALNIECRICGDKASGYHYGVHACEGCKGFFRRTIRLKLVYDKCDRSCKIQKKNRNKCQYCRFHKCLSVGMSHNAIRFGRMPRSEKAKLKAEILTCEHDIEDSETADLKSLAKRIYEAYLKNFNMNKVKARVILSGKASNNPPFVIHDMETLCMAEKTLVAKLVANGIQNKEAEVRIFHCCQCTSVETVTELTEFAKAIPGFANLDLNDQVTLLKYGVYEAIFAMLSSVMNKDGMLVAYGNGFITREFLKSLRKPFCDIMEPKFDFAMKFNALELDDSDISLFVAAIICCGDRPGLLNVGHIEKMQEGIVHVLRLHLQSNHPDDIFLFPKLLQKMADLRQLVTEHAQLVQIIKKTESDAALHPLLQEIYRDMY
The assay can be described thus: Agonist activity at full length human FLAG-tagged GAL4-DBD fused PPARalpha LBD (168 to 468 residues) expressed in COS1 cells measured after 18 hrs by dual luciferase reporter gene assay. Format: cell-based. In short, it runs like this:
(§2)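 Dose-response in COS-1 cells transfected with GAL4-DBD–human PPARα or PPARγ LBD, a 5×UAS-SV40 firefly reporter and pRL-CMV. Cells were treated with increasing concentrations in 0.1% DMSO (final) 6 h post-transfection, then for 18 h. Firefly/Renilla ratio, normalized to GAL4-only activity. EC50 was taken from a sigmoidal dose-response fit. At least three independent transfections in quadruplicate.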

Assay [3] has as its system SGBS. The assay can be described thus: Upregulation of CEBPA gene expression in human preadipocyte derived from Simpson-Golabi-Behmel syndrome (SGBS) patient at 25 uM measured for 12 days by qRT-PCR analysis. Format: functional, cell-based. Summed up: as §1
For assay [4], the system named is SGBS. The experiment in a line: Upregulation of CD36 gene expression in human preadipocyte derived from Simpson-Golabi-Behmel syndrome (SGBS) patient at 25 uM measured for 12 days by qRT-PCR analysis. Type of assay: functional, cell-based. Summed up: as §1
The target of assay [5] is T2, Peroxisome proliferator-activated receptor alpha (Mus musculus) (UniProt P23204).
T2 sequence (whole entry): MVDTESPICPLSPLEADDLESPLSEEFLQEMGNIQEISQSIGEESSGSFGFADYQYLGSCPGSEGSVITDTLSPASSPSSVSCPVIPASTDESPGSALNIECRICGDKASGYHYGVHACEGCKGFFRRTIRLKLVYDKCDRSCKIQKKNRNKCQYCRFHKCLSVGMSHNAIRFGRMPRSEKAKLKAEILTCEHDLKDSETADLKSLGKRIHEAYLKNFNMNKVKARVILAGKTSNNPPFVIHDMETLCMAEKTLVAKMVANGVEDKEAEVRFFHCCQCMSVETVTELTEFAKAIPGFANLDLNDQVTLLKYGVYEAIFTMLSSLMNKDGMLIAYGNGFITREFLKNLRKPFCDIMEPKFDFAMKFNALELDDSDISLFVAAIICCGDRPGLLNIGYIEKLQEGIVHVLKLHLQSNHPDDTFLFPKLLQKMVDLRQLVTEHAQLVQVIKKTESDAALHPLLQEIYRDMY
The experiment in a line: Agonist activity at PPARalpha in C57BL/6N mouse primary hepatocytes assessed as SCD1 mRNA expression at 50 uM measured after 18 hrs by qRT-PCR analysis. Type of assay: cell-based. In short, it runs like this: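 Treatment for 18 h at 50 μM (or 1 μM for the 1 μM agents), DMSO vehicle. Harvested for qPCR. mRNA normalized to TBP by the comparative threshold method, expressed relative to DMSO control. Two biological replicates run in duplicate, mean ± SEM. Primary hepatocytes came from male C57BL/6N mice aged 7–8 weeks, isolated by portal-vein perfusion and digestion, seeded on collagen I and used on day 2. HuH-7 cells were kept in DMEM with 10% FBS and ITS.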

For assay [6], the target named is T3, Peroxisome proliferator-activated receptor gamma (Homo sapiens, UniProt P37231).
T3 sequence (P37231 whole entry): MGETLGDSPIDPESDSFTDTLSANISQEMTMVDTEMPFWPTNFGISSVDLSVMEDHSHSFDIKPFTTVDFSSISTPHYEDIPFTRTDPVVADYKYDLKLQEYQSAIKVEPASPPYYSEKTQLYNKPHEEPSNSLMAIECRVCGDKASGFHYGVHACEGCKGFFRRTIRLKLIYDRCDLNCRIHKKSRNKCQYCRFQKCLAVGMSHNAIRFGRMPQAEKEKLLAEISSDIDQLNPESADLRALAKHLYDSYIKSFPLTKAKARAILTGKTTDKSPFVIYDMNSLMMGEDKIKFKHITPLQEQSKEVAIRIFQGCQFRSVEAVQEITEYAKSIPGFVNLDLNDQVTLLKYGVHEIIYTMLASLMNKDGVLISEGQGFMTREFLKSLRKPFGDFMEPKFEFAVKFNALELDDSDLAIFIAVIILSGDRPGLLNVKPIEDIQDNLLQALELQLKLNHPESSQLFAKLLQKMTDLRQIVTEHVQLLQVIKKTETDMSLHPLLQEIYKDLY
The experiment in a line: Agonist activity at full length human FLAG-tagged GAL4-DBD fused PPARgamma LBD (205 to 505 residues) expressed in COS1 cells measured after 18 hrs by dual luciferase reporter gene assay. Type of assay: cell-based. In short, it runs like this: as §2

Active and inactive are the calls of the source.

For `CCCCCCCc1cc(CCCCCC(=O)O)no1`, the outcome (with SGBS [1]; in the assay with SGBS [3]; in the assay on SGBS [4]; in assay [5]) was Active. In addition, the results for the EC50 in assay [2] and in assay [6] were 0.047 mM and 2 mM, respectively.
